Activity and IC50 data for nine molecules are collected here from ChEMBL document CHEMBL1828531, “Pyrazol-3-propanoic acid derivatives as novel inhibitors of leukotriene biosynthesis in human neutrophils” (Eur J Med Chem, 2011).

The term IC50 denotes the concentration needed to halve the response being measured. Higher therefore signals weaker potency.

Where only a bound is given, the exact number is not on record here.

The target in test [1] is T1, Prostaglandin G/H synthase 2 (Homo sapiens) (UniProt P35354).
T1 sequence (whole entry): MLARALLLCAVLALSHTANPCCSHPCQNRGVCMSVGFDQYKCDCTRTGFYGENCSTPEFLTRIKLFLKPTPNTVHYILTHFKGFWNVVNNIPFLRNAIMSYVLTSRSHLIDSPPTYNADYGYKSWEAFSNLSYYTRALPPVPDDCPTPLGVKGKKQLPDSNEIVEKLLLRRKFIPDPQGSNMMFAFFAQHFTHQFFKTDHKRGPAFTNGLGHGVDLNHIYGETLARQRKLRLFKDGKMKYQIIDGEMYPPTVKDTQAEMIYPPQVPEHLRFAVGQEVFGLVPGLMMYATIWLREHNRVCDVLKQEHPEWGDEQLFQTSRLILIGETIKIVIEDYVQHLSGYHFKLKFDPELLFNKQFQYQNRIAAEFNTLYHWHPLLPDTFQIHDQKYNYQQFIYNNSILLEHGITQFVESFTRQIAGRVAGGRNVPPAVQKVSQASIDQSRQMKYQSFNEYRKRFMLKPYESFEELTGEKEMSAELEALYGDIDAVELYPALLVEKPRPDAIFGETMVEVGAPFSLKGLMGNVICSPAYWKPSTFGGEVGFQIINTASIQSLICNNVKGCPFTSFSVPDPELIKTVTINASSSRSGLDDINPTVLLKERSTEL
Nature of the test: Inhibition of COX2-mediated 6-keto PGF1alpha production in IL1-beta stimulated human A549 cells assessed as residual activity at 10 uM after 10 mins by EIA. Format: cell-based. In a few lines:
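A549 cells stimulated with IL-1β (1 ng/ml) 72 h in DMEM with 2% FCS, trypsinized and washed. 10^6 cells/mL PBS with 1 mM CaCl2 preincubated with compound 10 min at 37 °C. 3 µM AA added for 15 min at 37 °C, stopped on ice. 6-keto PGF1α in supernatant measured by EIA.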

Test [2] addresses T2, Polyunsaturated fatty acid 5-lipoxygenase (Homo sapiens) (UniProt P09917).
T2 sequence (whole entry): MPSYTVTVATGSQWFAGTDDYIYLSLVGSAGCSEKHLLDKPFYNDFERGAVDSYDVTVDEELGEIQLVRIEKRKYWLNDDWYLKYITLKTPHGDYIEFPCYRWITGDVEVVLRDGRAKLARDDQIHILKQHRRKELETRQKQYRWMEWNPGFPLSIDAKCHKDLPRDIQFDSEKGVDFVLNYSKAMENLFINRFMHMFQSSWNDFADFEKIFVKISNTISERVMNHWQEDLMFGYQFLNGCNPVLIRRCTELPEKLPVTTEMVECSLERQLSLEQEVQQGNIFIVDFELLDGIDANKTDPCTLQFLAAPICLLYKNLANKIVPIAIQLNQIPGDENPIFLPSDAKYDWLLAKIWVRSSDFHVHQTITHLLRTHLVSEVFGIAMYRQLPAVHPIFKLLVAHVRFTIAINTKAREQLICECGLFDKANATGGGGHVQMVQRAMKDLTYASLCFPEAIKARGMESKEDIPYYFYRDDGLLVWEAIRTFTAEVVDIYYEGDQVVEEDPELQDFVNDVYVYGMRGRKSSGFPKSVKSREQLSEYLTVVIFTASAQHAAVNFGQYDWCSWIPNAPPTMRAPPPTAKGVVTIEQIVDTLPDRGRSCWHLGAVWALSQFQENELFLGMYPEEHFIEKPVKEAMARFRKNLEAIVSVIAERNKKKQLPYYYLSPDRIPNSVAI
Nature of the test: Inhibition of 5-Lipoxygenase in arachidonic acid-stimulated human neutrophils assessed as residual activity at 10 uM after 15 mins by HPLC analysis in presence of A23187. In a few lines:
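Human neutrophils, 5 × 10^6/mL in PBS/glucose/1 mM CaCl2, preincubated 15 min at RT, then 2.5 µM A23187 plus 20 µM AA for 10 min at 37 °C. Methanol stop, PGB1 internal standard, HPLC of LTB4, its all-trans isomers and 5-H(p)ETE. Residual % versus 0.3% DMSO vehicle, mean ± SEM, n = 3–5. IC50 by linear interpolation from 4–5 concentrations.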

The target in test [3] is T3, Polyunsaturated fatty acid lipoxygenase ALOX15 (Homo sapiens, UniProt P16050).
T3 sequence (P16050 whole entry): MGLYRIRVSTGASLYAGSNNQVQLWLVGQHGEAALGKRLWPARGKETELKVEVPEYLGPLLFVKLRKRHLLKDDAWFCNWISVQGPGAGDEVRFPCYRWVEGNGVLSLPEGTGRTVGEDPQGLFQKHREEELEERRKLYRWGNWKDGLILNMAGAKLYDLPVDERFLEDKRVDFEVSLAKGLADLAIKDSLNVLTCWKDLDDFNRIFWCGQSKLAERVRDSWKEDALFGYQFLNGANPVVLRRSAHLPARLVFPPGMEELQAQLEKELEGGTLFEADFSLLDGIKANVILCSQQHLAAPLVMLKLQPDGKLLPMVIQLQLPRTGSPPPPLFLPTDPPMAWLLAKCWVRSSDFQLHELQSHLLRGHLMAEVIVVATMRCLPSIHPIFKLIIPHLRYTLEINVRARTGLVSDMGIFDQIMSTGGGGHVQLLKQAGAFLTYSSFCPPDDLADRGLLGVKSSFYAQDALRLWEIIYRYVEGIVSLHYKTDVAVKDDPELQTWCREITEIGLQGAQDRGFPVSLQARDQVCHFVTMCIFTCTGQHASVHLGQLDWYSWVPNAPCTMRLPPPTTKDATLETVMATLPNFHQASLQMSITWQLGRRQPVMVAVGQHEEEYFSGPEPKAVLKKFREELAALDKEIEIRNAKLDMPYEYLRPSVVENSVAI
Nature of the test: Inhibition of 15-Lipoxygenase-mediated 15-HETE in human neutrophil after 15 mins by HPLC analysis. Summed up:
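Freshly isolated human blood neutrophils, 5 × 10^6/mL in PBS pH 7.4 with 1 mg/mL glucose and 1 mM CaCl2, preincubated with compound 15 min at RT. Stimulated with 2.5 µM A23187 plus 20 µM AA for 10 min at 37 °C. Stopped with methanol/HCl, PGB1 internal standard. 12-HETE or 15-HETE measured by HPLC. Residual activity tested at 30 µM.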

Test [4] addresses Prostaglandin G/H synthase 1 (Homo sapiens, UniProt P23219). Nature of the test: Inhibition of COX1-mediated 12-HHT production in human platelet assessed as residual activity at 10 uM after 5 mins by HPLC analysis. In a few lines:
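Washed human platelets, 10^8/mL in PBS with 1 mM CaCl2, preincubated with compound 4 min at 4 °C then 1 min at 37 °C. 5 µM AA added for 5 min at 37 °C. Methanol/HCl stop, PGB1 added, 12-HHT by HPLC. Residual activity at 10 µM. IC50 by interpolation from 4–5 concentrations.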

Chain of Prostaglandin G/H synthase 1 (P23219 whole entry): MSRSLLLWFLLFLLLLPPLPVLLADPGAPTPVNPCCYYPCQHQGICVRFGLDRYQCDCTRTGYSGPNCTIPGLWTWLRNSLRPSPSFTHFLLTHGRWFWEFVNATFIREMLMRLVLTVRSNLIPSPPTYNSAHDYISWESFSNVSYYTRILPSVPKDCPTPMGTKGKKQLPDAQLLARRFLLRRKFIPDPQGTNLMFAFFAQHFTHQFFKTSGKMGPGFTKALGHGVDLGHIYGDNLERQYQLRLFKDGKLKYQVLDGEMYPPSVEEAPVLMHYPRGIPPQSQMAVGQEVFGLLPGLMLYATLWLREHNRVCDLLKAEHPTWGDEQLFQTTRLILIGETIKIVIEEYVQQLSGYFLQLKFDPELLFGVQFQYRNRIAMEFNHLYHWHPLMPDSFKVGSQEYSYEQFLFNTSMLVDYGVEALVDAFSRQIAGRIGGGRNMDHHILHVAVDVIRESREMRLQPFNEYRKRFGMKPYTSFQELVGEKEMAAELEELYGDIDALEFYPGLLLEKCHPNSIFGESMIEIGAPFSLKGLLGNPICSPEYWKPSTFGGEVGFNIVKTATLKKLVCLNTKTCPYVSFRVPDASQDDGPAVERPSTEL

On to `CCOC(=O)C1CCN(C(=O)CCc2cc(-c3ccc(C(F)(F)F)cc3)n(-c3ccc(Cl)nn3)n2)CC1`, for which the Activity in test [1] was determined as 78.6%; in test [2] it was 62%; in test [4] it was 102%. For the same molecule, in test [3], the IC50 is > 10 µM.
With `CC(C)(C)c1ccc(CN2CCN(C(=O)CCc3cc(-c4ccc(F)cc4)n(-c4ccc(Cl)nn4)n3)CC2)cc1`, the Activity amounted to 84.2% in test [1], 23.4% in test [2] and 82.9% in test [4]. Further, the IC50 in test [3] was > 10 µM.
Turning to `Cc1ccc(-c2cc(CCC(=O)N3CCN(Cc4ccc(C(C)(C)C)cc4)CC3)nn2-c2ccccc2)cc1`, the Activity is 97% in test [1], 13.5% in test [2] and 21% in test [4]. For the same molecule, in test [3], the IC50 is > 10 µM.
As to `Cc1ccc(-c2cc(CCC(=O)Oc3ccc(C(C)C)cc3)nn2-c2ccc(Cl)nn2)cc1`, the Activity amounted to 99.9% in test [1], 46.4% in test [2] and 51.1% in test [4].
As to `CCOC(=O)C1CCN(C(=O)CCc2cc(-c3ccc(C)cc3)n(-c3ccccc3)n2)CC1`, the Activity stood at 86.3% in test [1], 6.7% in test [2] and 57.1% in test [4]. In test [3], the IC50 is > 10 µM.
On the same counts, the results for `CCOC(=O)C1CCN(C(=O)CCc2cc(-c3ccc(C)cc3)n(-c3ccc4ccccc4n3)n2)CC1` are 66.3%, 25.8%, 15.9% and > 10 µM.
On the same counts, the results for `Cc1ccc(-c2cc(CCC(=O)Oc3ccc(C(C)C)cc3)nn2-c2ccccc2)cc1` are 111%, 20.4%, 10.6% and > 10 µM.
With `Cc1ccc(-c2cc(CCC(=O)N3CCN(Cc4ccc(C(C)(C)C)cc4)CC3)nn2-c2ccc3ccccc3n2)cc1`, the results for the Activity in test [1], in test [2] and in test [4] were 79%, 16.4% and 8.2%, respectively. Besides, in test [3], the IC50 is > 10 µM.
As to `Cc1ccc(-c2cc(CCC(=O)Oc3ccc(C(C)C)cc3)nn2-c2ccc3ccccc3n2)cc1`, the Activity in test [1] came out at 97%; in test [2], 65.4%. Also, the IC50 in test [3] was > 10 µM.
